For four molecules, inhibition and IC50 results are on record in ChEMBL document CHEMBL1157789, “Design, synthesis and SAR of phenylamino-substituted 5,11-dihydro-dibenzo[a,d]cyclohepten-10-ones and 11H-dibenzo[b,f]oxepin-10-ones as p38 MAP kinase inhibitors” (Bioorg Med Chem Lett, 2010).

The source made the active and inactive calls. The rule behind the calls is not given here.

Experiment [1] deals with T1, NUAK family SNF1-like kinase 1 (Homo sapiens) (UniProt O60285).
T1 sequence (whole entry): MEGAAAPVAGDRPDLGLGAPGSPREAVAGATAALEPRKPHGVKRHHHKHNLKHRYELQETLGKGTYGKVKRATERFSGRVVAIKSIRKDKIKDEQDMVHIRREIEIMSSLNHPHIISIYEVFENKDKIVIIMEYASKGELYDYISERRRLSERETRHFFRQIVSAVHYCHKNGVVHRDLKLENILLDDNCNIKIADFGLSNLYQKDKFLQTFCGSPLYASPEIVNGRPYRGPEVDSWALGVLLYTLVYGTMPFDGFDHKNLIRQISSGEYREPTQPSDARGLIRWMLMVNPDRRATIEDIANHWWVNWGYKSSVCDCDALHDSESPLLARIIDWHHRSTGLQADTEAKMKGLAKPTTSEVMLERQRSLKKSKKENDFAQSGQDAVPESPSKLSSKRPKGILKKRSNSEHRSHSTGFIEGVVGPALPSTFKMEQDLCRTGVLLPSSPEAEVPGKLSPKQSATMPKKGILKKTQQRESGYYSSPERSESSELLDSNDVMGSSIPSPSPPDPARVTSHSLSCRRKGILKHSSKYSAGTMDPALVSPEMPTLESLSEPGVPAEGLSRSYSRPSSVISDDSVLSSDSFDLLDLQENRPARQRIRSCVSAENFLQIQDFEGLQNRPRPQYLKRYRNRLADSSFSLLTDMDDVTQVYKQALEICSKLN
Briefly: Inhibition of ARK5 at 10 uM.

Experiment [2] has as its target Aurora kinase B (Homo sapiens) (UniProt Q96GD4). Put plainly: Inhibition of Aurora B at 10 uM.
The nature of experiment [3]: Inhibition of p38 assessed as rate of ATF-2 phosphorylation by immunosorbent non-radioactive enzyme assay. Summed up:
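p38α MAP kinase ELISA-type (immunosorbent, non-radioactive) assay. Enzyme was incubated with ATP at 100 µM, ATF-2 as substrate, and test compound at 10^-5 to 10^-8 M. Activity was read as the rate of ATF-2 phosphorylation. SB203580 served as the reference inhibitor.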

Experiment [4] deals with Insulin-like growth factor 1 receptor (Homo sapiens) (UniProt P08069). Briefly: Inhibition of IGF1R at 10 uM.
Sequence of Insulin-like growth factor 1 receptor (Homo sapiens) (P08069 31-736 limits assumed): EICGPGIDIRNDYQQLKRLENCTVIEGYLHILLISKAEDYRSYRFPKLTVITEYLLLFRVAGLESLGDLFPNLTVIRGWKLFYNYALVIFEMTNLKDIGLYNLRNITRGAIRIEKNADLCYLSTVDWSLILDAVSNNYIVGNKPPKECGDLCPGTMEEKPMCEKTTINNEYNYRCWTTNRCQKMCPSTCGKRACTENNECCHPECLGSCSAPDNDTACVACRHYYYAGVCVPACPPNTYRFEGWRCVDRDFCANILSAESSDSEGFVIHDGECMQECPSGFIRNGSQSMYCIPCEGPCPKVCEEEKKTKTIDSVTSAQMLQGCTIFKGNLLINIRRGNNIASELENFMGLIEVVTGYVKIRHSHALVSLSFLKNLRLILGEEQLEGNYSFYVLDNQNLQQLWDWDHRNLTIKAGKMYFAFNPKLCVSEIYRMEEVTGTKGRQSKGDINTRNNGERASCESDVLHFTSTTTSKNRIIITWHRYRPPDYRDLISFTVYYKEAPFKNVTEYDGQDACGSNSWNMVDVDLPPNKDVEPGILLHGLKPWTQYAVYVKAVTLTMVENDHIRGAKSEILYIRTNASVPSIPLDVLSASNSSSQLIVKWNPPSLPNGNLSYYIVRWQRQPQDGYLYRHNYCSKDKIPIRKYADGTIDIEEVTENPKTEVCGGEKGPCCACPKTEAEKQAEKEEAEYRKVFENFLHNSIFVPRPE
Sequence of Insulin-like growth factor 1 receptor (Homo sapiens) (P08069 741-1367 limits assumed): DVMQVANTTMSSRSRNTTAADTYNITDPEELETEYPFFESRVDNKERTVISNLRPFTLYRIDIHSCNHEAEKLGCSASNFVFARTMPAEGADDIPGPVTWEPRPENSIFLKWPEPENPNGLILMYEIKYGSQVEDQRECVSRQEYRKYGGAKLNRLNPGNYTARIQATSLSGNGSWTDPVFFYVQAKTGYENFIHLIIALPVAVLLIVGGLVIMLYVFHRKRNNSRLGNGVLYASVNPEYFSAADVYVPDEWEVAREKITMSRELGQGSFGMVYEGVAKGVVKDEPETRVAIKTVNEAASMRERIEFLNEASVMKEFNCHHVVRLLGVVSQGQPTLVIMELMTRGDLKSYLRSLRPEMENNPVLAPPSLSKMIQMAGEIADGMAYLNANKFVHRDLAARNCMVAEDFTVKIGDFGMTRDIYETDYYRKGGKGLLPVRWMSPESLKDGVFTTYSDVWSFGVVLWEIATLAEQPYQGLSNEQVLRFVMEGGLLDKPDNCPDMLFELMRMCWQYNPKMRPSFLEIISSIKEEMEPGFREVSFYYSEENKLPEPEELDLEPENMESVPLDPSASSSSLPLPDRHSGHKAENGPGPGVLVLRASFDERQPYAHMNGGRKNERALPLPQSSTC
Experiment [5] deals with BDNF/NT-3 growth factors receptor (Homo sapiens) (UniProt Q16620). Put plainly: Inhibition of TRKB at 10 uM.
Experiment [6] concerns the target RAC-alpha serine/threonine-protein kinase (Homo sapiens) (UniProt P31749). Put plainly: Inhibition of AKT1 at 10 uM.
The target of experiment [7] is Casein kinase II subunit alpha (Homo sapiens) (UniProt P68400). Briefly: Inhibition of CK2alpha1 at 10 uM.
Sequence of Casein kinase II subunit alpha (Homo sapiens) (P68400 whole entry, looked up): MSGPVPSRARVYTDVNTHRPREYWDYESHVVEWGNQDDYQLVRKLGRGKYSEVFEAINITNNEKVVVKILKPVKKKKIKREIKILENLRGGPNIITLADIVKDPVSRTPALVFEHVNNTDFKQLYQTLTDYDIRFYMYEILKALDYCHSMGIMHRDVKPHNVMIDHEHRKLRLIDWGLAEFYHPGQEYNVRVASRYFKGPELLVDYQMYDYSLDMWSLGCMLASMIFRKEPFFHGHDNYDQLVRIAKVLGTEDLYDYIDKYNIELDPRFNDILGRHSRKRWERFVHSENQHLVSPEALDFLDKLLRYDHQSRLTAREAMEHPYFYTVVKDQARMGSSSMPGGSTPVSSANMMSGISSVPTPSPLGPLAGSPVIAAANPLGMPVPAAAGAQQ
Experiment [8] addresses T2, Serine/threonine-protein kinase PLK4 (Homo sapiens) (UniProt O00444).
T2 sequence (whole entry): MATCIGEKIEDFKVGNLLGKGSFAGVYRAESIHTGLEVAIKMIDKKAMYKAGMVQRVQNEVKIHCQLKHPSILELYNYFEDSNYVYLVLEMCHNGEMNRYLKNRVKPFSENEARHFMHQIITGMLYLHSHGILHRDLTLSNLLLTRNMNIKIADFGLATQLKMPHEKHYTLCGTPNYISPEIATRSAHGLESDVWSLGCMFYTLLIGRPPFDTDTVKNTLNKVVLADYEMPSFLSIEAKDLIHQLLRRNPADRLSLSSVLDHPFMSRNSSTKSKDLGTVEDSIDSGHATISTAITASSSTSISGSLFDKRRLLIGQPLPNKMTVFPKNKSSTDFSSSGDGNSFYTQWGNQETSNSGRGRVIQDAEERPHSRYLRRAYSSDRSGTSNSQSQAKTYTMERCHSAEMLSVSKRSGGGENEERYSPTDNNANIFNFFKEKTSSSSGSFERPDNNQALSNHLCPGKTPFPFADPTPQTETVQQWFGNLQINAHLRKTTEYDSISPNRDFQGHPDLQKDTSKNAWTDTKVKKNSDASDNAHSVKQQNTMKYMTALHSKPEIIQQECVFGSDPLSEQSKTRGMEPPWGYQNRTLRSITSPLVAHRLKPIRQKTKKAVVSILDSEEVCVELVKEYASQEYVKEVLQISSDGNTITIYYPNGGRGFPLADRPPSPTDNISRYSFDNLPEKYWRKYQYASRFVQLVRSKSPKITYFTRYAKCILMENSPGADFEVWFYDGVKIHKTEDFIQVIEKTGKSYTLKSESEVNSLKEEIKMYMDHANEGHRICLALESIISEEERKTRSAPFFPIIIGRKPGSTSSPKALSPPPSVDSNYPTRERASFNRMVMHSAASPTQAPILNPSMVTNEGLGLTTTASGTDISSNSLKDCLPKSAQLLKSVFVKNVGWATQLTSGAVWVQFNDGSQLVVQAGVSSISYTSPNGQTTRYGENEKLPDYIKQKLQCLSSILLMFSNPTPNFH
Briefly: Inhibition of SAK at 10 uM.

Experiment [9] addresses Focal adhesion kinase 1 (Homo sapiens) (UniProt Q05397). Put plainly: Inhibition of FAK at 10 uM.
The target in experiment [10] is Vascular endothelial growth factor receptor 2 (Homo sapiens) (UniProt P35968). Put plainly: Inhibition of VGFR2 at 10 uM.
For experiment [11], the target named is Serine/threonine-protein kinase PLK1 (Homo sapiens) (UniProt P53350). Briefly: Inhibition of PLK1 at 10 uM.
Experiment [12] concerns the target Serine/threonine-protein kinase N1 (Homo sapiens) (UniProt Q16512). Briefly: Inhibition of PRK1 at 10 uM.
Experiment [13] deals with Proto-oncogene tyrosine-protein kinase Src (Homo sapiens) (UniProt P12931). Briefly: Inhibition of SRC at 10 uM.
Sequence of Proto-oncogene tyrosine-protein kinase Src (Homo sapiens) (P12931 2-536 limits assumed): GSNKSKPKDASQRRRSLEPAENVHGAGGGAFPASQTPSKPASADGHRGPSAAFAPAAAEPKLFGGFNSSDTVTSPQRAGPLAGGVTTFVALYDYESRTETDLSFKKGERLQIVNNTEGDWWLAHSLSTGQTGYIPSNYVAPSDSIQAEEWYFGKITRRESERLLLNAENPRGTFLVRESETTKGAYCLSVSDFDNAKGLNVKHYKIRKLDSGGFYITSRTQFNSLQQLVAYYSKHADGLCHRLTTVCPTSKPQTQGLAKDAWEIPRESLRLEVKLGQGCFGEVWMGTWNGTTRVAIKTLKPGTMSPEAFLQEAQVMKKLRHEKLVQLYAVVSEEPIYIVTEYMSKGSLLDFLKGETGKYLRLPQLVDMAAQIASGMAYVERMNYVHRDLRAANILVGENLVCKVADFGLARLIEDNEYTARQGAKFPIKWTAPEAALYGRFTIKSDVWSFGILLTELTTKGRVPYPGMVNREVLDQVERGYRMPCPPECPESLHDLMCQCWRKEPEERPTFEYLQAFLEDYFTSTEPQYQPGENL
Experiment [14] addresses Tyrosine-protein kinase receptor UFO (Homo sapiens) (UniProt P30530). Briefly: Inhibition of AXL at 10 uM.
The subject of experiment [15] is Serine/threonine-protein kinase B-raf (Homo sapiens), P15056 [V600E]. Put plainly: Inhibition of B-Raf V600E mutant at 10 uM.
Experiment [16] deals with Hepatocyte growth factor receptor (Homo sapiens) (UniProt P08581). Put plainly: Inhibition of MET at 10 uM.
In experiment [17] the target is Insulin receptor (Homo sapiens) (UniProt P06213). Briefly: Inhibition of INSR at 10 uM.

Sequence of RAC-alpha serine/threonine-protein kinase (Homo sapiens) (P31749 whole entry): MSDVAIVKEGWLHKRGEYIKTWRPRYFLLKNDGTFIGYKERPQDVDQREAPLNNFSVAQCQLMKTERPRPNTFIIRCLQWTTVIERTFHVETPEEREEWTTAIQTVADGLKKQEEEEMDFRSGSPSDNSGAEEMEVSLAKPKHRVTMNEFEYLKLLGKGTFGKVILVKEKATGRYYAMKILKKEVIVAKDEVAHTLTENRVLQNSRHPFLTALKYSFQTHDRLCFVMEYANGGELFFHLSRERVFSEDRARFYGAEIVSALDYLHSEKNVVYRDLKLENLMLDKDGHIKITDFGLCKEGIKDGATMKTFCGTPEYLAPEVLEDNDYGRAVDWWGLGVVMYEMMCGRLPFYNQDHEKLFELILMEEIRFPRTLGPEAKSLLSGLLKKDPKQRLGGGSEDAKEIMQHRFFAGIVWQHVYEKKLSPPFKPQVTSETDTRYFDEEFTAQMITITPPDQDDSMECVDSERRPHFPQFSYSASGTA
Sequence of Aurora kinase B (Homo sapiens) (Q96GD4 whole entry): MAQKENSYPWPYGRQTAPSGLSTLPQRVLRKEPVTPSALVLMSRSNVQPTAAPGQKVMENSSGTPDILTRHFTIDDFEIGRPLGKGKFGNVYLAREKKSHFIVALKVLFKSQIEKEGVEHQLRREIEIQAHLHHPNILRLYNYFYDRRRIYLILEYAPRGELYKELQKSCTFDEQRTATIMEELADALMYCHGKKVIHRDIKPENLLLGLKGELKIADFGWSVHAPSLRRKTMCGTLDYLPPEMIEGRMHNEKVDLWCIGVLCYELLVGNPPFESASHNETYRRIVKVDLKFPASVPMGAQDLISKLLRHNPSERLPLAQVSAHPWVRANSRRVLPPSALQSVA
Sequence of Tyrosine-protein kinase receptor UFO (Homo sapiens) (P30530 whole entry): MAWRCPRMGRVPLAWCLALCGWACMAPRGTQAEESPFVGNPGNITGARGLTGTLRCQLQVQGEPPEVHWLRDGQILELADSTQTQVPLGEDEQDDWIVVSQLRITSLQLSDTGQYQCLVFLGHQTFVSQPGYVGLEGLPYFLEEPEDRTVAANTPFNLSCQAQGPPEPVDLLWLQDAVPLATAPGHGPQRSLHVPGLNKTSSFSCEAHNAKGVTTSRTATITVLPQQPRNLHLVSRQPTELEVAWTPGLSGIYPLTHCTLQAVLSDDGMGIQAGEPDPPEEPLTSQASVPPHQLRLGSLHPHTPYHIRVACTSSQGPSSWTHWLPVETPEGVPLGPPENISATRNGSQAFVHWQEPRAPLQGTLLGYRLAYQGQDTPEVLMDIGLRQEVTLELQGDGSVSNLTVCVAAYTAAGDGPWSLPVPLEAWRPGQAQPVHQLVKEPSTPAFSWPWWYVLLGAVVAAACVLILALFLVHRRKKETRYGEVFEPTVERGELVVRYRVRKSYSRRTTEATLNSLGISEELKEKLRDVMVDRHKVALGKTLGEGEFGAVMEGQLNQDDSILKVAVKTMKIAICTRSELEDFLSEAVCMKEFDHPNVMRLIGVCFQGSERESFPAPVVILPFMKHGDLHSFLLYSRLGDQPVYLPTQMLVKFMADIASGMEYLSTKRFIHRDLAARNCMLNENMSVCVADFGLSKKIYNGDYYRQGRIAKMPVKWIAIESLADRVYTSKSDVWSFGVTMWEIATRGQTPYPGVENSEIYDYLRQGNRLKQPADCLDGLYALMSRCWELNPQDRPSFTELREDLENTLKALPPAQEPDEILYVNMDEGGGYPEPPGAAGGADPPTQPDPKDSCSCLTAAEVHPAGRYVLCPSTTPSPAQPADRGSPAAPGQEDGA
Sequence of Serine/threonine-protein kinase N1 (Homo sapiens) (Q16512 2-942 limits assumed): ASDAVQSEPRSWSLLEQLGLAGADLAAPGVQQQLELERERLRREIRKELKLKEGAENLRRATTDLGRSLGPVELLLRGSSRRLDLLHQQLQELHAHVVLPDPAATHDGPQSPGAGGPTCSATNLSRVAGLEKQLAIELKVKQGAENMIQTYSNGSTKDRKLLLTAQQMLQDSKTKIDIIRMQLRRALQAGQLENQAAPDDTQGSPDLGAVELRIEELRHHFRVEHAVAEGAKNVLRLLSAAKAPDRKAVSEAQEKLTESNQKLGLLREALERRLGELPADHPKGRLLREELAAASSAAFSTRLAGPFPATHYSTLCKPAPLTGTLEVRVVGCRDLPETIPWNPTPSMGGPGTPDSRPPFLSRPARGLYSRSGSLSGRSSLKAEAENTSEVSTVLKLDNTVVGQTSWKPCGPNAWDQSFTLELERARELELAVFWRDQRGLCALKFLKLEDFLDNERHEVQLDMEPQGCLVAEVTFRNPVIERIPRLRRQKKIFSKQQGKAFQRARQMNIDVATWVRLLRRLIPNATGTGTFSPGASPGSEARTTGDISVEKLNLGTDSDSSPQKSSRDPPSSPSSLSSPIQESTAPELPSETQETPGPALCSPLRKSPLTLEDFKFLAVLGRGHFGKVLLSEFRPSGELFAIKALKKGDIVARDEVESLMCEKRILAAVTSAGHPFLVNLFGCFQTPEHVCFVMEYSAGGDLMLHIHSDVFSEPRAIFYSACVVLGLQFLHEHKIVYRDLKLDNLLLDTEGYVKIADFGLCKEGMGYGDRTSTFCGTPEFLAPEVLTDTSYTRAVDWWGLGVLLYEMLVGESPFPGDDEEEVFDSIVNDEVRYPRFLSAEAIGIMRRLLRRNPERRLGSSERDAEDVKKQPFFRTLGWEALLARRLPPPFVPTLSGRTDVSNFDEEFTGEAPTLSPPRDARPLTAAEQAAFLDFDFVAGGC

Take `Nc1ccccc1Nc1ccc2c(c1)C(=O)Cc1ccccc1C2`: the inhibition entry in experiment [1], in [2], in experiment [4], in [5], in experiment [6] and in experiment [7] was “inactive” throughout. Further, the inhibition result in [8], in experiment [9], in experiment [10], in [11], in experiment [12] and in experiment [13] was “inactive” each time. Further, the inhibition result in [14], in experiment [15], in experiment [16] and in experiment [17] was “inactive” throughout. Besides, the IC50 (as a rule, the midpoint of a concentration-inhibition curve) in [3] amounted to 4.01 µM.
On to `Nc1cc(F)ccc1Nc1ccc2c(c1)Oc1ccccc1NC2=O`, for which the inhibition entry in experiment [1], in experiment [2], in [4], in [5], in [6] and in experiment [7] was “inactive” throughout. Moreover, the inhibition result in [8], in experiment [9], in [10], in experiment [11], in experiment [12] and in experiment [13] was “inactive” in each case. Moreover, the inhibition result in experiment [14], in experiment [15], in [16] and in experiment [17] was “inactive” each time. Further, the IC50 in experiment [3] was 2.92 µM.
As to `Nc1ccccc1Nc1ccc2c(c1)CC(=O)c1ccccc1C2`, the inhibition entry in experiment [1], in [2], in [4], in experiment [5], in experiment [6] and in experiment [7] was “inactive” throughout. Besides, the inhibition result in [8], in experiment [9], in experiment [10], in experiment [11], in experiment [12] and in experiment [13] was “inactive” in each case. For the same molecule, the inhibition entry in [14], in experiment [15], in [16] and in experiment [17] was “inactive” throughout. Also, the concentration for half-maximal inhibition (IC50) in experiment [3] came to 2.1 µM.
With `Nc1ccccc1Nc1ccc2c(c1)Cc1ccccc1C(=O)C2`, the inhibition entry in [1], in experiment [2], in [4], in experiment [5], in [6] and in experiment [7] was “inactive” each time. Also, the inhibition entry in experiment [8], in [9], in experiment [10], in [11], in [12] and in [13] was “inactive” in each case. Moreover, the inhibition result in [14], in [15], in [16] and in [17] was “inactive” throughout. In addition, the half-inhibitory concentration (IC50) in experiment [3] worked out at 1.93 µM.
